# Results reported in ChEMBL document CHEMBL1667822, “Selective antagonists of mouse trace amine-associated receptor 1 (mTAAR1): discovery of EPPTB (RO5212773)” (Bioorg Med Chem Lett, 2011).
# Assays:
# [1] = molecular target: Muscarinic acetylcholine receptor M2 (Homo sapiens) (UniProt P08172); assay: Displacement of [3H]AF-DX 384 from human recombinant muscarinic M2 receptor expressed in CHO cells; assay type: cell-based; conditions: concentration not given here
# CHO = assay: Displacement of [3H]DADLE from human recombinant delta 2 opioid receptor expressed in CHO cells; assay type: cell-based; conditions: dose or concentration not given here
# [2] = molecular target: Mu-type opioid receptor (Homo sapiens) (UniProt P35372); assay: Displacement of [3H]DAMGO from human recombinant mu opioid receptor expressed in HEK293 cells; assay type: cell-based; conditions: concentration not given here
# [3] = molecular target: Small conductance calcium-activated potassium channel protein 1 (Rattus norvegicus) (UniProt P70606); assay: Displacement of [125I]apamin from SK+Ca channel in rat cerebral cortex; assay type: tissue-based; conditions: concentration not given here
# [4] = molecular target: Sodium-dependent dopamine transporter (Homo sapiens) (UniProt Q01959); assay: Inhibition of human dopamine transporter at 10 uM
# Rattus norvegicus [5] = species: Rattus norvegicus; assay: Displacement of [3H]GABA from GABA receptor in rat cerebral cortex; assay type: tissue-based; conditions: concentration not given here
# [6] = molecular target: Sodium-dependent serotonin transporter (Homo sapiens) (UniProt P31645); assay: Inhibition of human serotonin transporter at 10 uM
# [7] = molecular target: Cholecystokinin receptor type A (Homo sapiens) (UniProt P32238); assay: Inhibition of human cholecystokinin 1 receptor at 10 uM
# [8] = molecular target: Vasopressin V1a receptor (Homo sapiens) (UniProt P37288); assay: Displacement of [3H]AVP from human recombinant V1a receptor expressed in H recombinant CHO cells; assay type: cell-based; conditions: concentration not given here
# [9] = molecular target: 5-hydroxytryptamine receptor 5A (Homo sapiens) (UniProt P47898); assay: Displacement of [3H]LSD from human recombinant 5HT5A receptor expressed in CHO cells; assay type: cell-based; conditions: concentration not given here
# [10] = molecular target: Cannabinoid receptor 1 (Homo sapiens) (UniProt P21554); assay: Inhibition of human cannabinoid CB1 receptor at 10 uM
# [11] = molecular target: Muscarinic acetylcholine receptor M1 (Homo sapiens) (UniProt P11229); assay: Displacement of [3H]pirenzepine from human recombinant muscarinic M1 receptor expressed in CHO cells; assay type: cell-based; conditions: concentration not given here
# [12] = Intrinsic clearance in mouse liver microsomes measured per mg of protein; assay type: ADME, Microsome
# Procedure, shortened: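 Intrinsic clearance from in vitro incubation of compound with mouse liver microsomes, expressed per mg microsomal protein.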
# [13] = molecular target: B2 bradykinin receptor (Homo sapiens) (UniProt P30411); assay: Displacement of [3H]bradykinin from human recombinant bradykinin B2 receptor expressed in CHO cells; assay type: cell-based; conditions: concentration not given here
# [14] = molecular target: Adenosine receptor A3 (Homo sapiens) (UniProt P0DMS8); assay: Displacement of [3H]AB-MECA from human recombinant A3 receptor expressed in HEK293 cells; assay type: cell-based; conditions: concentration not given here
# [15] = molecular target: Trace amine-associated receptor 1 (Mus musculus, UniProt Q923Y8); assay: Inhibition of mouse TAAR1
# [16] = molecular target: Muscarinic acetylcholine receptor M3 (Homo sapiens) (UniProt P20309); assay: Displacement of [3H]4-DAMP from human recombinant muscarinic M3 receptor expressed in CHO cells; assay type: cell-based; conditions: concentration not given here
# Rattus norvegicus [17] = species: Rattus norvegicus; assay: Displacement of [125I]a-dendrotoxin from K+V channel in rat cerebral cortex; assay type: tissue-based; conditions: concentration not given here
# [18] = molecular target: T1, Trace amine-associated receptor 1 (Homo sapiens, UniProt Q96RJ0); assay: Inhibition of human TAAR1
# T1 sequence (Q96RJ0 whole entry): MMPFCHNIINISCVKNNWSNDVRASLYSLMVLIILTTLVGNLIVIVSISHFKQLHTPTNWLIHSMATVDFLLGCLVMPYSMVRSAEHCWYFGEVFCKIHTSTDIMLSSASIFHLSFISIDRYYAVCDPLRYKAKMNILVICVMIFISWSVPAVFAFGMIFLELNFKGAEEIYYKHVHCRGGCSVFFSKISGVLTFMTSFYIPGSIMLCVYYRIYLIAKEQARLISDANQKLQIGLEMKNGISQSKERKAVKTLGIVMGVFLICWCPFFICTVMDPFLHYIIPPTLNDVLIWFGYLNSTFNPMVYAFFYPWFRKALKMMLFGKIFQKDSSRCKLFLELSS
# Procedure, shortened: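 In vitro cAMP functional assay with antagonism read as reversal of the response to the endogenous agonist beta-PEA. Efficacy was scaled so that 100% equals 0% minimum stimulation. Residual beta-PEA stimulation was taken at the highest test-compound concentration. Values are means of at least two independent experiments, with duplicates typically within a twofold margin.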
# [19] = molecular target: Adrenergic receptor alpha-2 (Rattus norvegicus) (UniProt P22086+P19328+P22909); assay: Displacement of [3H]RX8210 from alpha2 receptor in rat cerebral cortex; assay type: tissue-based; conditions: concentration not given here
# [20] = Clearance in mouse at 2.5 mg/kg, iv; assay type: ADME, organism-based; set-up: dose 2.5 mg/kg, route intravenous; conditions: in vivo
# Procedure, shortened: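 Single-dose pharmacokinetics in mice comparing parenteral routes: intravenous at 2.5 mg/kg and intraperitoneal at 5 mg/kg. Plasma concentrations were followed over time. Bioavailability was derived for the ip route, and Cmax was taken from the ip plasma profile.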
# [21] = molecular target: C-C chemokine receptor type 1 (Homo sapiens) (UniProt P32246); assay: Displacement of [125I]MIP-1a from human recombinant CCR1 receptor expressed in HEK293 cells; assay type: cell-based; conditions: concentration not given here
# [22] = molecular target: Somatostatin receptor (Mus musculus) (UniProt P30935+O08858+P30875+P30873+P49660); assay: Inhibition of mouse somatostatin receptor at 10 uM; assay type: protein assay
# [23] = molecular target: Histamine H1 receptor (Homo sapiens) (UniProt P35367); assay: Displacement of [3H]pyrilamine from human recombinant histamine H1 receptor expressed in HEK293 cells; assay type: cell-based; conditions: concentration not given here
# [24] = molecular target: monoamine oxidase-B (MAO-B) (Rattus norvegicus, UniProt P19643); assay: Inhibition of rat monoamine oxidase-B at 10 uM
# [25] = molecular target: D(2) dopamine receptor (Homo sapiens) (UniProt P14416); assay: Displacement of [3H]spiperone from human recombinant dopamine D2S receptor expressed in HEK293 cells; assay type: cell-based; conditions: concentration not given here
# [26] = molecular target: Sodium-dependent noradrenaline transporter (Homo sapiens) (UniProt P23975); assay: Inhibition of human norepinephrine transporter at 10 uM
# [27] = molecular target: Kappa-type opioid receptor (Rattus norvegicus) (UniProt P34975); assay: Displacement of [3H]U69593 from rat recombinant kappa opioid receptor expressed in CHO cells; assay type: cell-based; conditions: concentration not given here
# [28] = molecular target: 5-hydroxytryptamine receptor 7 (Homo sapiens) (UniProt P34969); assay: Displacement of [3H]LSD from human recombinant 5HT7 receptor expressed in CHO cells; assay type: cell-based; conditions: concentration not given here
# [29] = Ratio of drug level in brain to plasma in mouse at 5 mg/kg, ip; assay type: ADME, organism-based; set-up: dose 5 mg/kg, route intraperitoneal; conditions: read-out: BPR
# Procedure, shortened: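 Single-dose pharmacokinetics in mice with parenteral dosing, either 2.5 mg/kg iv or 5 mg/kg ip. Drug levels were measured in plasma, with brain exposure taken as the brain/plasma concentration ratio.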
# [30] = molecular target: Trace amine-associated receptor 1 (Rattus norvegicus, UniProt Q923Y9); assay: Antagonist activity at rat TAAR1 assessed as reversal of endogenous beta-PEA effect; assay type: functional
# Procedure, shortened: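 cAMP functional assay in vitro measuring reversal of the effect of endogenous agonist beta-PEA; 100% antagonistic efficacy defined as 0% min% stimulation. Residual stimulation by beta-PEA recorded at the maximum test-compound concentration. Values are the average of at least two independent experiments; duplicates typically within a twofold margin.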
# [31] = molecular target: Beta-1 adrenergic receptor (Homo sapiens) (UniProt P08588); assay: Displacement of [3H](-)CGP 12177 from human recombinant beta1 receptor expressed in HEK293 cells; assay type: cell-based; conditions: concentration not given here
# Rattus norvegicus [32] = species: Rattus norvegicus; assay: Displacement of [3H]flunitrazepam from BZD receptor in rat cerebral cortex; assay type: tissue-based; conditions: concentration not given here
# Chain of Muscarinic acetylcholine receptor M3 (Homo sapiens) (P20309 whole entry, looked up): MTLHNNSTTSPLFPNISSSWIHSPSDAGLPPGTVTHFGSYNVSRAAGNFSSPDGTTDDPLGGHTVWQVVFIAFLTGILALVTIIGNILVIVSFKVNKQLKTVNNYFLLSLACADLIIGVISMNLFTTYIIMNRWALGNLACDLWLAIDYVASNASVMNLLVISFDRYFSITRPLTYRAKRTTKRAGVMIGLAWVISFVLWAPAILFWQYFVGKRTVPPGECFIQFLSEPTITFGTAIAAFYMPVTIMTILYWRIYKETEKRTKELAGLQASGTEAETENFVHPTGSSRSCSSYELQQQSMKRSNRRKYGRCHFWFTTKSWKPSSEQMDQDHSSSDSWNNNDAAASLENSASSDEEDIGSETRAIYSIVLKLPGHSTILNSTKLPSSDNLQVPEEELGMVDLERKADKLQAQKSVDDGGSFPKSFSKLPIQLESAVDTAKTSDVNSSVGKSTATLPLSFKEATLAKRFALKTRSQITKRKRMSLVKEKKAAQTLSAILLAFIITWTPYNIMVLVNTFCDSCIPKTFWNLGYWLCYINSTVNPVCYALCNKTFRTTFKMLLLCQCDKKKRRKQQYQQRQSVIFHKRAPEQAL
# Chain of B2 bradykinin receptor (Homo sapiens) (P30411 whole entry): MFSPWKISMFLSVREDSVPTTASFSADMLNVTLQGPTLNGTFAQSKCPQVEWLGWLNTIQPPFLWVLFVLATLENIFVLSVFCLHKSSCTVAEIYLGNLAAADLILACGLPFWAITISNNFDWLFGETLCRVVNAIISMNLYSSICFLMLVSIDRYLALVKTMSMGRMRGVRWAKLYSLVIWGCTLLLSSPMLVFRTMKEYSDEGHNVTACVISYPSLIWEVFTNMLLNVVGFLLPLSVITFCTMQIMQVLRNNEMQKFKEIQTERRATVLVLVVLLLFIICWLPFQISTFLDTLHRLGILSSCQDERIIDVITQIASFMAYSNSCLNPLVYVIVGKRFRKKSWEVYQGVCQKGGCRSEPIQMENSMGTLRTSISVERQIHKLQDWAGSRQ
# Chain of D(2) dopamine receptor (Homo sapiens) (P14416 whole entry): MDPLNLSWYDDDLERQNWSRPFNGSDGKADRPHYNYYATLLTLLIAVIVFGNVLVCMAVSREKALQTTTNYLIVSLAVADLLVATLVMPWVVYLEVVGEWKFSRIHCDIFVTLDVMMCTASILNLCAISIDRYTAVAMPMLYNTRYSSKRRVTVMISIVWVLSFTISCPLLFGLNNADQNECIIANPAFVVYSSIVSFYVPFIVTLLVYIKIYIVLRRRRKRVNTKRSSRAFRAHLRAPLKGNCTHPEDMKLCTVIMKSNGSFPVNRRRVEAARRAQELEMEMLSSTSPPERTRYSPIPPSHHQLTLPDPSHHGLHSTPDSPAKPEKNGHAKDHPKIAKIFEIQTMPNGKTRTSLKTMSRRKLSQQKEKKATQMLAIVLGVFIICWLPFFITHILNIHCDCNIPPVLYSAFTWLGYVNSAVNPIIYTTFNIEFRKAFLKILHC
# Chain of Adenosine receptor A3 (Homo sapiens) (P0DMS8 whole entry): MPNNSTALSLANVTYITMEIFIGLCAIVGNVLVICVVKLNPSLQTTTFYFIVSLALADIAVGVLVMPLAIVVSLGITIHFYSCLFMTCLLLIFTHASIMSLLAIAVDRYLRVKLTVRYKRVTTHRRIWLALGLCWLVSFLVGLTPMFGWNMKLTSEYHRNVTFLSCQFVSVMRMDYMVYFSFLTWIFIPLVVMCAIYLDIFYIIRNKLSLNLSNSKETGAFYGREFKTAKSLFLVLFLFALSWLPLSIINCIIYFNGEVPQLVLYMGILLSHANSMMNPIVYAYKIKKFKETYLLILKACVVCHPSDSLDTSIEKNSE
# Chain of monoamine oxidase-B (MAO-B) (P19643 whole entry): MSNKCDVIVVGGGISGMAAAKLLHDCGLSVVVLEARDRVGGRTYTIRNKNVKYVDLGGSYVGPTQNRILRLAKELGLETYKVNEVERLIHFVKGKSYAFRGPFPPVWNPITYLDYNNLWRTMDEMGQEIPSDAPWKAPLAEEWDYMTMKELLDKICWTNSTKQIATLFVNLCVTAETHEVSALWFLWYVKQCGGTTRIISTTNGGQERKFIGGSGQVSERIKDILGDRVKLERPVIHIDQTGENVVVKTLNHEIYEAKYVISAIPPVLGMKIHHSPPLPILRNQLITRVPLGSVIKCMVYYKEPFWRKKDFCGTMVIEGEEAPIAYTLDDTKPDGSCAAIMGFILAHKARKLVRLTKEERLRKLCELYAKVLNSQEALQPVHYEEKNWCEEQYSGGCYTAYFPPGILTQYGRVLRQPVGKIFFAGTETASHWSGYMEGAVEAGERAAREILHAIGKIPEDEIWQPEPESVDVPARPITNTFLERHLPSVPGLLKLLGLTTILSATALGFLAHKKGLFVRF
# Chain of Trace amine-associated receptor 1 (Mus musculus, UniProt Q923Y8) (Q923Y8 whole entry): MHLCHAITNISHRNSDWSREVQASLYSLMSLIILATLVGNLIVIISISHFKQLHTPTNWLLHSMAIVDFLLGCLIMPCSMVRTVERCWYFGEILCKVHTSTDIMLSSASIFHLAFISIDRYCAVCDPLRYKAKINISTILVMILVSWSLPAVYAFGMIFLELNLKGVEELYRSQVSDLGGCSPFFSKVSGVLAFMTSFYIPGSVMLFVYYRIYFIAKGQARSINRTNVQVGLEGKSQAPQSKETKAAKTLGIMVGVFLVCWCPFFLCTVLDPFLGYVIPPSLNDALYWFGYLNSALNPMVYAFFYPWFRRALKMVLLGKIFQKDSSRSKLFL
# Chain of 5-hydroxytryptamine receptor 7 (Homo sapiens) (P34969 whole entry): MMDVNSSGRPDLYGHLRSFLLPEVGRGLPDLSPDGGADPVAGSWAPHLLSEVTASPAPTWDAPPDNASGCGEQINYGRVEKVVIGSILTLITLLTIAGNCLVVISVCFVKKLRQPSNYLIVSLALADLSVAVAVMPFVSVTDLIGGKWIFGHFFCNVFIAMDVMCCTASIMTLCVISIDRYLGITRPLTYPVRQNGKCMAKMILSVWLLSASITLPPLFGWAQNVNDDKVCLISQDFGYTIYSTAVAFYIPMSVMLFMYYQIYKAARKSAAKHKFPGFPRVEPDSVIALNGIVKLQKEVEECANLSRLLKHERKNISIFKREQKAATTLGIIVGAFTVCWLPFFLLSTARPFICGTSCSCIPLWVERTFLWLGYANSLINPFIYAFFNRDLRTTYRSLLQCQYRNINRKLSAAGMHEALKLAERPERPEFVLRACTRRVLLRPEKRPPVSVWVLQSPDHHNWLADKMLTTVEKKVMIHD
# Chain of Kappa-type opioid receptor (Rattus norvegicus) (P34975 whole entry): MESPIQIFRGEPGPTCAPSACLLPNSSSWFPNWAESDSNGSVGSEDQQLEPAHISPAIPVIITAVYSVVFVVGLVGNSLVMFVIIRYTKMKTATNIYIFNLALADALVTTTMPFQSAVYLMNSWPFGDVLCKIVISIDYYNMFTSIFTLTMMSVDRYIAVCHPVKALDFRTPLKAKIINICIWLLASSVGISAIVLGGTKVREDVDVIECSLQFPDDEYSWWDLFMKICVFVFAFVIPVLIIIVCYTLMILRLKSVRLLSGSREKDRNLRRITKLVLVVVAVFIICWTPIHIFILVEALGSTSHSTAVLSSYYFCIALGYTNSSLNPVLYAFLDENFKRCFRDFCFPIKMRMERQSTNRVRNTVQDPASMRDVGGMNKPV
# Chain of C-C chemokine receptor type 1 (Homo sapiens) (P32246 whole entry): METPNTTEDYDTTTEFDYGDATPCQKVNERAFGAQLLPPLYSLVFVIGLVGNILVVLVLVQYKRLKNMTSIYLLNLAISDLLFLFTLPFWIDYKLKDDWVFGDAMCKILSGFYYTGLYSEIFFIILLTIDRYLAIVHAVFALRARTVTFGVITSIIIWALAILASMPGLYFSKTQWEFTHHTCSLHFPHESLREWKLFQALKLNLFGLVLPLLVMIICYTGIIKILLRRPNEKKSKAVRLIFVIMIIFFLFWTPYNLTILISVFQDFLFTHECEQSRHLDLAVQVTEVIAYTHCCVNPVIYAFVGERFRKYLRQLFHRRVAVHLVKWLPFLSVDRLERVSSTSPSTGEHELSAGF
# Chain of Histamine H1 receptor (Homo sapiens) (P35367 whole entry): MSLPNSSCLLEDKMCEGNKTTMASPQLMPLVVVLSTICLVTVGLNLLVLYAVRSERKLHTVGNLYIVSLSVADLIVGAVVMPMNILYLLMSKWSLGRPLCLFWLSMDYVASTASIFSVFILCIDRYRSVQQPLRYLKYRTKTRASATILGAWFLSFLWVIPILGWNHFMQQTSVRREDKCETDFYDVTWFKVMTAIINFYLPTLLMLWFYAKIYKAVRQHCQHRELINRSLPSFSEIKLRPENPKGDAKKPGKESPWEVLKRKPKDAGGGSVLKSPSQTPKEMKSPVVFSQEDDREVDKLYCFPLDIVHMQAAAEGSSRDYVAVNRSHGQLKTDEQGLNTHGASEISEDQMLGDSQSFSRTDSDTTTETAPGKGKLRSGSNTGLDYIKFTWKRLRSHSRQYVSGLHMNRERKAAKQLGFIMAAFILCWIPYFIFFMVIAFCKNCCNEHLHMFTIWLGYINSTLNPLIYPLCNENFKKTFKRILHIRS
# Chain of Sodium-dependent noradrenaline transporter (Homo sapiens) (P23975 whole entry): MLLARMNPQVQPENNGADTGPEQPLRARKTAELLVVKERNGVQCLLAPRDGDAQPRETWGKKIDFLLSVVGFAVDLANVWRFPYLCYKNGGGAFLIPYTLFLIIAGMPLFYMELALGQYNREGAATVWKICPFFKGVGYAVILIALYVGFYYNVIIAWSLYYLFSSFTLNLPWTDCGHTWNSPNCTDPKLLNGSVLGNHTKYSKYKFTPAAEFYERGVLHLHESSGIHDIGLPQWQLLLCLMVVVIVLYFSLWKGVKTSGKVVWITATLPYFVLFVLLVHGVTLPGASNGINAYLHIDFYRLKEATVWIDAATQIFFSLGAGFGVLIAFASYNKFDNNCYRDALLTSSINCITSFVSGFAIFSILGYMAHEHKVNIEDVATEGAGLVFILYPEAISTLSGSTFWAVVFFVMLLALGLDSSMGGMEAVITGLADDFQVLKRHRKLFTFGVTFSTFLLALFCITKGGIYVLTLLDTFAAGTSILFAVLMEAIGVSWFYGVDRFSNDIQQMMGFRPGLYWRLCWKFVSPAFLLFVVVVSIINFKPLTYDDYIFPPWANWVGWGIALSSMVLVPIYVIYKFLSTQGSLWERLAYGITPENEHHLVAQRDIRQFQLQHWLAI
structure (smiles),measurement,setting,value
CCOc1cccc(NC(=O)c2ccc(N3CCCC3)c(C(F)(F)F)c2)c1,inhibition,[1],-1%
same,inhibition,CHO,28%
same,inhibition,[2],42%
same,inhibition,[3],0%
same,inhibition,[4],43%
same,inhibition,Rattus norvegicus [5],10%
same,inhibition,[6],-7%
same,inhibition,[7],57%
same,inhibition,[8],9%
same,inhibition,[9],21%
same,inhibition,[10],38%
same,inhibition,[11],4%
same,clearance,[12],109 µL/min/mg
same,inhibition,[13],2%
same,inhibition,[14],80%
same,Ki,[15],0.0009 µM
same,inhibition,[16],-10%
same,inhibition,Rattus norvegicus [17],-3%
same,Ki,[18],> 5 µM
same,inhibition,[19],23%
same,clearance,[20],87 mL/min/kg
same,inhibition,[21],0%
same,inhibition,[22],7%
same,inhibition,[23],6%
same,inhibition at 10 µM,[24],39%
same,inhibition,[25],9%
same,inhibition,[26],44%
same,inhibition,[27],33%
same,inhibition,[28],10%
same,Kp,[29],0.5
same,IC50,[30],4.54 µM
same,inhibition,[31],4%
same,inhibition,Rattus norvegicus [32],-8%
